What is called IC50 is the point on the concentration scale where inhibition reaches its midpoint. Usually viability stands for a read-out of living cells in per cent, often relative to untreated cells.

One assay relates to HepG2. Description: Cytotoxicity against human HepG2 cells assessed as decrease in cell viability after 72 hrs by MTT assay. The class given is functional, cell-based. Conditions: HepG2, 72 h. In outline:
(§1)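 For each cell line, 3000 cells per well were cultured overnight, then given fresh medium with compound. Each compound was tested at ≥7 concentrations in a 3-fold dilution series, with a final DMSO-stock dilution of at least 1000-fold. After 72 h, viability was read by MTT (OD 595 nm). Inhibition was calculated as 1 − [(T72 − C0)/(C72 − C0)] against the 0.1% DMSO control and fitted sigmoidally versus log concentration. Values are mean ± SD, n = 3.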
Background: Tetrazolium assays rely on reduction of a dye to a coloured formazan, in cell work by metabolically active cells.

Assay [1] can be described thus: Cytotoxicity against human HeLaC3 sensor cells assessed as decrease in YFP/CFP emission ratio within 72 hrs by FRET assay. The class given is functional, HeLa C3. Put shortly: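 HeLa-C3 cells stably express a CFP–DEVD linker–YFP FRET caspase-3 sensor. Cells were seeded at 7500 per well, and after 12−16 h a background-subtracted baseline was read (excitation 440 nm; emission 486 nm CFP, 535 nm YFP). Compound at 10 μM was added in fresh medium, with 0.1% DMSO vehicle and 500 nM paclitaxel as positive control. Plates were read repeatedly for up to 72 h. An active compound lowers the YFP/CFP ratio to 3 or below.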

The test system of assay [2] is HeLa. Description: Cytotoxicity against human HeLa cells assessed as decrease in cell viability at 10 uM after 72 hrs by MTT assay. The class given is functional. In outline:
(§2)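 HeLa cells were exposed to compound at 10 μM for 72 h. Vehicle was medium with 0.1% DMSO; paclitaxel (500 nM) was the positive control. MTT (5 mg/mL stock in PBS) was added for 2 h at 37 °C. Crystals were dissolved in 10% SDS/0.01 M HCl for 24 h at 37 °C, and OD was read at 595 nm. Viability at 0 h was set to 100. Three independent experiments.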

Assay [3] in a line: Cytotoxicity against human HCT15 cells assessed as decrease in cell viability after 72 hrs by MTT assay. The class given is functional, cell-based. Conditions: HCT-15, 72 h. Put shortly:
as §1

A further assay has as its system MDA-MB-435. Description: Cytotoxicity against human MDA-MB-435 cells assessed as decrease in cell viability after 72 hrs by MTT assay. The class given is functional, cell-based. The note with it: MDA-MB-435, 72 h. Put shortly: as §1
Another assay has as its system HCT-116. In words: Cytotoxicity against human HCT116 cells assessed as decrease in cell viability after 72 hrs by MTT assay. The class given is functional, cell-based. Conditions: HCT-116, 72 h. In outline:
as §1

The test system of assay [4] is HeLa. In words: Induction of apoptosis in human HeLa cells assessed as morphological and condensed or fragmented DNA at 10 uM after 72 hrs by Hoechst 33342 staining in presence of z-VAD-fmk. The class given is functional, cell-based. Put shortly: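 HeLa cells were treated with compound (10 μM) alone or with zVAD-fmk (50 μM) for 72 h. Controls were medium with 0.1% DMSO, with or without zVAD-fmk. Cells were stained with Hoechst 33342, washed three times with PBS, and imaged by phase contrast and fluorescence microscopy for cell and nuclear morphology.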

Assay [5] has as its system MCF7. In words: Cytotoxicity against human MCF7 cells overexpressing HER2 assessed as decrease in cell viability after 72 hrs by MTT assay. The class given is functional, cell-based. Conditions: MCF7, 72 h. Put shortly:
as §1

The subject of assay [6] is HeLa. In words: Cytotoxicity against human HeLa cells assessed as decrease in cell viability after 72 hrs by MTT assay. The class given is functional, cell-based. Put shortly:
as §1

Assay [7] concerns MCF7. In words: Cytotoxicity against human MCF7 cells assessed as decrease in cell viability after 72 hrs by MTT assay. Conditions: MCF7, 72 h. The class given is functional, cell-based. Put shortly:
as §1

For assay [8], the system named is HeLa. In words: Induction of apoptosis in human HeLa cells assessed as caspase-3 activation at 10 uM after 24 hrs. The class given is functional, cell-based. Put shortly: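 HeLa cells were treated for 24 h with compound (10 μM), against 0.1% DMSO vehicle; the positive control was UV for 3 min, harvested after 6 h. Lysates were made in Tris pH 7.5/Triton buffer with protease inhibitors. A sample of 50 μg protein was incubated with Ac-DEVD-AMC in HEPES pH 7.5 buffer for 1 h at 37 °C in the dark. Fluorescence was read at 355/460 nm and expressed as net reading per μg protein.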

Assay [9] relates to HeLa. In words: Cytotoxicity against human HeLa cells assessed as decrease in cell viability at 10 uM after 72 hrs by MTT assay relative to control. The class given is functional. Put shortly:
as §2

Structures are written as SMILES. Active and inactive are the calls of the source. No cut-off for these calls is given here. A value given as a limit tells only on which side of the number the result lay.

Regarding `CC1(C)C=Cc2cc3c(=O)c4c(O)cc(O)cc4oc3c(O)c2O1`, the IC50 is 10.1 µM in the assay on HepG2; 5.1 µM in assay [3]; 3.9 µM in the assay with MDA-MB-435; 4.7 µM in the assay on HCT-116; 34.4 µM with MCF7 [5]; 4.9 µM in the assay with HeLa [6]. Moreover, the IC50 in the assay with MCF7 [7] came to 11.7 µM. The Ratio in [1] was 3. The viability at 10 µM in the assay on HeLa [2] turned out to be 50%. The outcome in the assay with HeLa [4] was inactive.

For the compound `CC(C)=CCC/C(C)=C/C[C@@H]1C[C@]2(CC=C(C)C)C(=O)[C@@](CC=C(C)C)(C(=O)C(C(=O)c3cccc(O)c3)=C2O)[C@@]1(C)CCC=C(C)C` [GARCICOWIN B], the IC50 in the assay on HepG2 was determined as 6.2 µM; in assay [3] it was 9.6 µM; in the assay with MDA-MB-435, 12.6 µM; in the assay on HCT-116, 6 µM; with MCF7 [5], 19.1 µM; in the assay with HeLa [6], 10.8 µM. In addition, in the assay with MCF7 [7], the IC50 is 10.8 µM. Moreover, in [1], the Ratio is 3. Besides, the viability at 10 µM with HeLa [2] stood at 50%. Also, the outcome in the assay with HeLa [4] was inactive.

In the case of `CC(C)=CCC/C(C)=C/C[C@@H]1C(C)(C)[C@@]2(CC=C(C)C)C(=O)c3c(oc4cc(O)c(O)cc4c3=O)[C@](CC=C(C)C)(C2=O)C1(C)C` [OBLONGIFOLIN G], the IC50 in the assay with HepG2 was 7.7 µM; in [3], 4 µM; in the assay on MDA-MB-435, 16.5 µM; in the assay on HCT-116, 2.9 µM; with MCF7 [5], 2.9 µM; in the assay with HeLa [6] it was 3.9 µM. The IC50 in the assay on MCF7 [7] was 2.6 µM. Moreover, the Ratio in [1] is on record as 3. The outcome in the assay on HeLa [8] was Active. For the same compound, the viability at 10 µM with HeLa [2] was determined as 50%. Further, the “fold change (FC)” value with HeLa [9] is given as over 30. In addition, the result with HeLa [4] was inactive.

In the case of `CC(C)=CCC/C(C)=C/C[C@H]1C(C)(C)[C@@]2(CC=C(C)C)C(=O)c3c(oc4cc(O)c(O)cc4c3=O)[C@](CC=C(C)C)(C2=O)C1(C)C` [OBLONGIFOLIN F], the half-inhibitory concentration (IC50) in the assay on HepG2 was 7.7 µM; in [3], 4.9 µM; in the assay with MDA-MB-435, 16.5 µM; with HCT-116 it was 2.9 µM; in the assay on MCF7 [5] it was 5.1 µM; with HeLa [6], 4.2 µM. Further, in the assay on MCF7 [7], the IC50 is 3 µM. Besides, the Ratio in [1] was 3. For the same compound, in the assay on HeLa [8], the outcome was Active. For the same compound, the viability at 10 µM with HeLa [2] is 50%. Also, the “fold change (FC)” value with HeLa [9] is listed as over 30. Further, the result in the assay with HeLa [4] was inactive.

Turning to `COc1cc(O)c2c(=O)c3ccc(O)c(O)c3oc2c1CCC(C)(C)O` [NIGROLINEAXANTHONE T], the IC50 in the assay with HepG2 is 4.8 µM; in assay [3] it was 2.4 µM; in the assay with MDA-MB-435 it was 9 µM; in the assay with HCT-116, 3.7 µM; in the assay with MCF7 [5], 3.8 µM; in the assay with HeLa [6] it was 4.7 µM. For the same compound, the IC50 in the assay on MCF7 [7] worked out at 3 µM. Moreover, the Ratio in assay [1] came out at 3. For the same compound, the viability at 10 µM in the assay on HeLa [2] stood at 50%. In the assay on HeLa [4], the outcome was inactive.
